PubChem BioAssay
Calls of active or inactive are those of the source.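 Rule for the calls: active = GFP response above 150% of the DMSO control; inconclusive = fewer than 70 events counted in any yeast strain; inactive = the rest.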

Test: RPL19A-GFP modulators, yeast TOR pathway, confirmation, cell-based, S. cerevisiae, flow cytometry, cherry picks, mother/daughter gates (AID 2270)
Conditions: S. cerevisiae RPL19A-GFP strain, 3 h, measured here: mother cell gate, at 10 µM, stronger effect = lower value, 100 = same GFP as DMSO wells

Structure (SMILES) | GFP response vs DMSO [%]
O=C(CCC(F)(F)F)N1CCC(CO)(CCc2ccccc2)CC1 | 102
O=C(Nc1cc(Sc2ccccn2)cc([N+](=O)[O-])c1)c1cccc(F)c1 | 95.9
CC(=O)Nc1cccc(/C(C)=N/NC(=O)c2ccccc2Cl)c1 | 98.7
Cc1cc(Br)c2c(c1)/C(=C/C(=O)c1cccs1)C(=O)N2 | 99.2
N=C1S/C(=C\c2ccco2)C(=O)N1c1nccs1 | 100
Cc1cc(NC(=O)c2cccnc2Cl)ccc1NC(=O)c1cc2ccccc2o1 | 94.5
COc1ccc2c(/C=C/c3cc[n+](C)cc3)c[nH]c2c1 | 101
C/C(=N\NC(=O)COc1ccccc1-c1ccccc1)c1ccccn1 | 102
CC(=O)c1cc(NC(=O)c2ccc(C)cc2)c(=O)oc1C | 96
O=C(Cc1ccc(Cl)cc1)NNC(=S)NC(=O)c1cccs1 | 104
COc1ccc(NC(=O)Nc2ccon2)c(OC)c1 | 99.5
O=S(=O)(c1ccc(Oc2ccc(Br)cc2)cc1)N1CCOCC1 | 103
Cc1cccn2c(=O)c(/C=C(\C#N)C(=O)NCc3ccco3)c(N3CCCC(C)C3)nc12 (stereo not given) | 99.5
CCS(=O)(=O)Nc1cccc(C2=NN(S(C)(=O)=O)C(c3ccccc3)C2)c1 (stereo not given) | 100
Cc1ccc(C(C(=O)NC2CCCCC2)N(CCCN2CCOCC2)C(=O)c2snc(C(N)=O)c2N)cc1 (stereo not given) | 102
O=C(O)C1CCN(S(=O)(=O)c2ccc(Oc3ccccc3)cc2)CC1 | 98.8
CCCC(=O)Nc1ccc(C(=O)/C=C/c2ccc(SC)cc2)cc1 | 99.2
Cc1cccc(CS(=O)(=O)c2ncc(Cl)c(C(=O)NCc3ccc4c(c3)OCO4)n2)c1 | 102
Cc1nnc(NC(=O)c2ccc(S(=O)(=O)N(C)Cc3ccccc3)cc2)o1 | 98.2
Clc1cnc(N/N=C/c2cccs2)c(Cl)c1 | 103

Structure (SMILES) | GFP response vs DMSO [%]
CC1CCCN(CCCNC(=O)C2CCN(S(=O)(=O)N3CCC4(CC3)OCCO4)CC2)C1 (stereo not given) | 98.5
Clc1ccc(OCCn2cnc3ccccc32)c(Cl)c1 | 89.4
O=C(O)c1ccn2c(C(=O)c3ccccc3)c(-c3ccccc3)cc2c1 | 95.4
CC(=O)Oc1ccc(N2C(=O)C3C4C=CC(CO)(O4)C3C2=O)cc1 (stereo not given) | 97.8
COc1ccc(/C=C/C(=O)c2ccc(Cl)cc2)c(OC)c1 | 96.1
O=C(CN1C(=O)c2cccc3cccc(c23)C1=O)N1CCCCCC1 | 101
COC(=O)c1ccc(CS(=O)(=O)c2ccc(F)cc2)o1 | 95.9
O=C(c1cccc(COCC(F)(F)C(F)F)c1)N1CCN(c2ccccc2)CC1 | 102
COc1ccccc1N=Cc1nc(-c2ccccc2)oc1OC(C)=O | 98.3
CNC(=O)c1c(O)c2cccc3c2n(c1=O)CC3 | 103
O=[N+]([O-])c1cc(S(=O)(=O)C(F)(F)F)ccc1Sc1nc2ccccc2s1 | 93.1
CN(C)c1ccc(/C=C/c2cc[n+](C)cc2)cc1 | 109
O=c1oc(/C=C/c2ccc([N+](=O)[O-])s2)nc2ccccc12 | 108
Cc1ccc(Sc2ncnc3onc(C)c23)cc1 | 95.5
COc1ccc(C(=O)c2no[n+]([O-])c2C(=O)c2ccc(OC)cc2)cc1 | 86.6
CCN(CC)CCCN(Cc1cc2cc3c(cc2[nH]c1=O)OCO3)C(=S)Nc1ccccc1 | 80.4
COc1ccc(-c2cc(C(F)(F)F)nc(N3CCOCC3)n2)cc1OC | 98.4
O=c1/c(=C/c2cccc3ccccc23)sc2ncnn12 | 107
Cc1ccccc1NC(=O)c1ccccc1O | 94
COc1ccccc1-c1noc(-c2cc(OC)c(OC)c(OC)c2)n1 | 96.3

Test: LAP4-GFP expression modulators in yeast, confirmation, cell-based, cherry picks, flow cytometry, mother/daughter gates (AID 2271);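 note: ratio of sample to DMSO plate mean so 100% equals DMSO level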
Conditions: S. cerevisiae LAP4-GFP strain, 3 h, at 10 µM, stronger effect = higher value, 100 means same as DMSO control
Summary of the method: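 material = Alexa 633-stained baker's yeast GFP-fusion strain | amount = 0.2 OD600 cells | schedule = 30 °C, 3 h compound incubation, rotating | signal = GFP by flow cytometry | measure = per-gate (all, mother, daughter) GFP response vs DMSO | controls = positive rapamycin (400 ng/mL), negative DMSO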

Structure (SMILES) | GFP response relative to DMSO
O=C(CCC(F)(F)F)N1CCC(CO)(CCc2ccccc2)CC1 | 91.4% (inactive)
O=C(Nc1cc(Sc2ccccn2)cc([N+](=O)[O-])c1)c1cccc(F)c1 | 101% (inactive)
CC(=O)Nc1cccc(/C(C)=N/NC(=O)c2ccccc2Cl)c1 | 102% (inactive)
Cc1cc(Br)c2c(c1)/C(=C/C(=O)c1cccs1)C(=O)N2 | 115% (inactive)
N=C1S/C(=C\c2ccco2)C(=O)N1c1nccs1 | 168% (active)
Cc1cc(NC(=O)c2cccnc2Cl)ccc1NC(=O)c1cc2ccccc2o1 | 103% (inactive)
COc1ccc2c(/C=C/c3cc[n+](C)cc3)c[nH]c2c1 | 144% (inactive)
C/C(=N\NC(=O)COc1ccccc1-c1ccccc1)c1ccccn1 | 145% (inactive)
CC(=O)c1cc(NC(=O)c2ccc(C)cc2)c(=O)oc1C | 105% (inactive)
O=C(Cc1ccc(Cl)cc1)NNC(=S)NC(=O)c1cccs1 | 150% (active)
COc1ccc(NC(=O)Nc2ccon2)c(OC)c1 | 95.7% (inactive)
O=S(=O)(c1ccc(Oc2ccc(Br)cc2)cc1)N1CCOCC1 | 86% (inactive)
Cc1cccn2c(=O)c(/C=C(\C#N)C(=O)NCc3ccco3)c(N3CCCC(C)C3)nc12 (stereo not given) | 96.1% (inactive)
CCS(=O)(=O)Nc1cccc(C2=NN(S(C)(=O)=O)C(c3ccccc3)C2)c1 (stereo not given) | 110% (inactive)
Cc1ccc(C(C(=O)NC2CCCCC2)N(CCCN2CCOCC2)C(=O)c2snc(C(N)=O)c2N)cc1 (stereo not given) | 105% (inactive)
O=C(O)C1CCN(S(=O)(=O)c2ccc(Oc3ccccc3)cc2)CC1 | 97.7% (inactive)
CCCC(=O)Nc1ccc(C(=O)/C=C/c2ccc(SC)cc2)cc1 | 105% (inactive)
Cc1cccc(CS(=O)(=O)c2ncc(Cl)c(C(=O)NCc3ccc4c(c3)OCO4)n2)c1 | 90.2% (inactive)
Cc1nnc(NC(=O)c2ccc(S(=O)(=O)N(C)Cc3ccccc3)cc2)o1 | 101% (inactive)
Clc1cnc(N/N=C/c2cccs2)c(Cl)c1 | 178% (active)

Structure (SMILES) | GFP response relative to DMSO
CC1CCCN(CCCNC(=O)C2CCN(S(=O)(=O)N3CCC4(CC3)OCCO4)CC2)C1 (stereo not given) | 97.9% (inactive)
Clc1ccc(OCCn2cnc3ccccc32)c(Cl)c1 | 134% (inactive)
O=C(O)c1ccn2c(C(=O)c3ccccc3)c(-c3ccccc3)cc2c1 | 113% (inactive)
CC(=O)Oc1ccc(N2C(=O)C3C4C=CC(CO)(O4)C3C2=O)cc1 (stereo not given) | 120% (inactive)
COc1ccc(/C=C/C(=O)c2ccc(Cl)cc2)c(OC)c1 | 104% (inactive)
O=C(CN1C(=O)c2cccc3cccc(c23)C1=O)N1CCCCCC1 | 97% (inactive)
COC(=O)c1ccc(CS(=O)(=O)c2ccc(F)cc2)o1 | 98.9% (inactive)
O=C(c1cccc(COCC(F)(F)C(F)F)c1)N1CCN(c2ccccc2)CC1 | 100% (inactive)
COc1ccccc1N=Cc1nc(-c2ccccc2)oc1OC(C)=O | 103% (inactive)
CNC(=O)c1c(O)c2cccc3c2n(c1=O)CC3 | 94.2% (inactive)
O=[N+]([O-])c1cc(S(=O)(=O)C(F)(F)F)ccc1Sc1nc2ccccc2s1 | 184% (active)
CN(C)c1ccc(/C=C/c2cc[n+](C)cc2)cc1 | 160% (active)
O=c1oc(/C=C/c2ccc([N+](=O)[O-])s2)nc2ccccc12 | 184% (active)
Cc1ccc(Sc2ncnc3onc(C)c23)cc1 | 117% (inactive)
COc1ccc(C(=O)c2no[n+]([O-])c2C(=O)c2ccc(OC)cc2)cc1 | 149% (inactive)
CCN(CC)CCCN(Cc1cc2cc3c(cc2[nH]c1=O)OCO3)C(=S)Nc1ccccc1 | 135% (inactive)
COc1ccc(-c2cc(C(F)(F)F)nc(N3CCOCC3)n2)cc1OC | 101% (inactive)
O=c1/c(=C/c2cccc3ccccc23)sc2ncnn12 | 185% (active)
Cc1ccccc1NC(=O)c1ccccc1O | 106% (inactive)
COc1ccccc1-c1noc(-c2cc(OC)c(OC)c(OC)c2)n1 | 103% (inactive)
